Test results: ChEMBL document CHEMBL1126663, “Purine 2'-deoxy-2'-fluororibosides as antiinfluenza virus agents” (J Med Chem, 1993)

Experiments:
Influenza A virus = assay: Antiviral activity against Influenza virus (A/Sweden/3/50/ (H1N1)) in dog kidney (MDCK) cells expressed.; assay type: functional, organism-based
In short: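 Plaque reduction assay. Confluent MDCK monolayers were infected with 50-150 PFU in the presence of compound, then overlaid with nutrient agarose containing 0.1 µg/mL trypsin, 100 µg/mL DEAE-dextran and compound. After 3-4 days at 36 °C, cells were formalin-fixed and methyl violet-stained, and plaques were counted as % of the untreated infected control, in triplicate. IC50 came from mean-versus-log concentration curves.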

[1] = Cytotoxicity in uninfected dog kidney (MDCK) cells.; assay type: cell-based; details: Canis lupus familiaris
In short: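 Dividing MDCK cells seeded at 2 × 10^4 cells/well in 24-well plates; compound added to growth medium at various concentrations. Cell growth compared with untreated controls over 4 days incubation (3-4 cell doublings).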

| SMILES | IC50 (Influenza A virus) | IC50 [1] |
| --- | --- | --- |
| COc1ncnc2c1ncn2[C@@H]1O[C@H](CO)[C@@H](O)[C@H]1F | > 100 µM | > 500 µM |
| COc1nc(N)c2ncn([C@@H]3O[C@H](CO)[C@@H](O)[C@H]3F)c2n1 | > 100 µM | > 500 µM |
| Nc1ncc2ncn([C@@H]3O[C@H](CO)[C@@H](O)[C@H]3F)c2n1 | > 100 µM | > 500 µM |
| CCOc1nc(N)nc2c1ncn2[C@@H]1O[C@H](CO)[C@@H](O)[C@H]1F | 29 µM | > 500 µM |
| Nc1nc(I)c2ncn([C@@H]3O[C@H](CO)[C@@H](O)[C@H]3F)c2n1 | 23 µM | 300 µM |
| Nc1ncnc2c1ncn2[C@@H]1O[C@H](CO)[C@@H](O)[C@H]1F [2'-BETA-FLUORO-2',3'-DEOXYADENOSINE] | 52 µM | 320 µM |
| Cc1nc(N)c2ncn([C@@H]3O[C@H](CO)[C@@H](O)[C@H]3F)c2n1 | > 100 µM | > 500 µM |
| Nc1nc(NC2CC2)c2ncn([C@@H]3O[C@H](CO)[C@@H](O)[C@H]3F)c2n1 | 72 µM | > 500 µM |
| Nc1nc(Cl)c2ncn([C@@H]3O[C@H](CO)[C@@H](O)[C@H]3F)c2n1 | 17 µM | > 500 µM |
| Nc1nc(F)nc2c1ncn2[C@@H]1O[C@H](CO)[C@@H](O)[C@H]1F | > 100 µM | 120 µM |
| CSc1nc(N)nc2c1ncn2[C@@H]1O[C@H](CO)[C@@H](O)[C@H]1F | > 100 µM | > 500 µM |
| Cc1nc(N)nc2c1ncn2[C@@H]1O[C@H](CO)[C@@H](O)[C@H]1F | > 100 µM | > 500 µM |
| CSc1ncnc2c1ncn2[C@@H]1O[C@H](CO)[C@@H](O)[C@H]1F | > 100 µM | > 500 µM |
| Nc1nc(N)c2ncn([C@@H]3O[C@H](CO)[C@@H](O)[C@H]3F)c2n1 | 15 µM | > 500 µM |
| COc1nc(N)nc2c1ncn2[C@@H]1O[C@H](CO)[C@@H](O)[C@H]1F | 16 µM | > 500 µM |
| CCCOc1nc(N)nc2c1ncn2[C@@H]1O[C@H](CO)[C@@H](O)[C@H]1F | 36 µM | > 500 µM |
| OC[C@H]1O[C@@H](n2cnc3c(O)ncnc32)[C@H](F)[C@@H]1O | > 100 µM | > 500 µM |
| CCOc1ncnc2c1ncn2[C@@H]1O[C@H](CO)[C@@H](O)[C@H]1F | > 100 µM | > 500 µM |
| OC[C@H]1O[C@@H](n2cnc3c(NC4CC4)ncnc32)[C@H](F)[C@@H]1O | > 100 µM | > 500 µM |
